Reference: ChEMBL document CHEMBL3085723, “Design, synthesis and discovery of picomolar selective α4β2 nicotinic acetylcholine receptor ligands” (J Med Chem, 2013)
Activity calls are given as the source filed them. The calls are words filed in the database; no cut-off is given here.

Legend:
Rattus norvegicus [1] = experiment: Effect on locomotor activity in Sprague-Dawley rat assessed as increase in activity at 0.3 to 3 mg/kg, sc administered on successive days 10 mins prior to test measured for 1 hr relative to vehicle-treated control; assay type: functional, organism-based
Procedure, shortened: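 Separate group of young adult female Sprague-Dawley rats (N = 12), group-housed with free food. Dosed sc at 0, 0.3, 1 or 3 mg/kg in saline 10 min before a 1 h figure-eight maze session, counterbalanced, ≥2 days apart, each dose given once. Activity counted as infrared photobeam breaks in 5 min blocks.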

Homo sapiens [2] = species on record: Homo sapiens; experiment: Selectivity ratio of Ki for 5HT-1C receptor (unknown origin) to Ki for human alpha4beta2 nAChR
Homo sapiens [3] = species on record: Homo sapiens; experiment: Selectivity ratio of Ki for KOR (unknown origin) to Ki for human alpha4beta2 nAChR
[4] = biological target: T1, Neuronal acetylcholine receptor; alpha4/beta2 (Homo sapiens, UniProt P17787+P43681); experiment: Agonist activity at human alpha4beta2 nAChR assessed as induction of inward current by whole-cell voltage clamp analysis relative to acetylcholine; assay type: protein-complex assay
T1 sequence (P17787 whole entry, the tested form may be a part): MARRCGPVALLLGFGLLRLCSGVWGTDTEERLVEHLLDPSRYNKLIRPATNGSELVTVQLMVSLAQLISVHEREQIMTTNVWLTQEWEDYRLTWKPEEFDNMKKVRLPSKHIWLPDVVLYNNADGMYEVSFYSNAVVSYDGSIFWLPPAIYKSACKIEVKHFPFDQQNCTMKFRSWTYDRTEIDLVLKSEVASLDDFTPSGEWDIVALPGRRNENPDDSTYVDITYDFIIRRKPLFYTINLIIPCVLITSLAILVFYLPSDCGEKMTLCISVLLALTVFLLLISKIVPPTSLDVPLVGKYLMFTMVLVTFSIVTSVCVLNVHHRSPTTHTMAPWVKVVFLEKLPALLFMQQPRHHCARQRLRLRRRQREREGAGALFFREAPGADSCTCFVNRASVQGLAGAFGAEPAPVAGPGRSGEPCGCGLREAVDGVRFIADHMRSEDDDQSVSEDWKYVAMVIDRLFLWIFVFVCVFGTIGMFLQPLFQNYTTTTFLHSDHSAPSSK
T1 sequence (P43681 whole entry, the tested form may be a part): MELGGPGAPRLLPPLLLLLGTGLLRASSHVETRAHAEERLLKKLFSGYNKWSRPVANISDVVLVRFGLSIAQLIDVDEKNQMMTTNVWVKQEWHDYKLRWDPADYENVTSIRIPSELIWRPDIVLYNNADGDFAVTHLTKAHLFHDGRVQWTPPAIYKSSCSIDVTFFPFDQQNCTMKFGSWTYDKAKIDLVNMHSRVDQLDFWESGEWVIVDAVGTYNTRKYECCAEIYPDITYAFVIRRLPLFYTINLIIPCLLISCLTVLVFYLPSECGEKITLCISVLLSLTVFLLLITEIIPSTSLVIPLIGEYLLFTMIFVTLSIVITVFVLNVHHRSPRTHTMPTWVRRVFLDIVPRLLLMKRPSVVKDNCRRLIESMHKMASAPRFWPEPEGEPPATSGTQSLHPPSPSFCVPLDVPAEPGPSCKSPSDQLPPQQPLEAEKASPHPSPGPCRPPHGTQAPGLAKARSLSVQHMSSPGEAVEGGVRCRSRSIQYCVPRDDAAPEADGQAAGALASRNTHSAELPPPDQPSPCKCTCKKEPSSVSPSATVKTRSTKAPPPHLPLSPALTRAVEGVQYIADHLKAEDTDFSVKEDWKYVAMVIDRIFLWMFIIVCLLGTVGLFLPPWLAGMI
Procedure, shortened: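 Whole-cell voltage clamp at −70 mV on YXα4β2H1 cells pretreated with 1 mM carbachol for 48 h. Pipette K-gluconate/EGTA/ATP/GTP solution, pH 7.2. Perfusion saline pH 7.4 at 24 °C. Test agent 200 nM applied by bath. Current normalized to two stable prior 32 μM ACh responses given 5 min apart. n = 3 cells.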

Homo sapiens [5] = species on record: Homo sapiens; experiment: Selectivity ratio of Ki for sigma 2 receptor (unknown origin) to Ki for human alpha4beta2 nAChR
Homo sapiens [6] = species on record: Homo sapiens; experiment: Selectivity ratio of Ki for 5HT-1A receptor (unknown origin) to Ki for human alpha4beta2 nAChR
[7] = biological target: Neuronal acetylcholine receptor; alpha2/beta2 (Rattus norvegicus, UniProt P12389+P12390); experiment: Displacement of [3H]epibatidine from rat alpha2beta2 nAChR expressed in HEK293 cells after 4 hrs; assay type: cell-based
Chain of Neuronal acetylcholine receptor; alpha2/beta2 (P12389 whole entry): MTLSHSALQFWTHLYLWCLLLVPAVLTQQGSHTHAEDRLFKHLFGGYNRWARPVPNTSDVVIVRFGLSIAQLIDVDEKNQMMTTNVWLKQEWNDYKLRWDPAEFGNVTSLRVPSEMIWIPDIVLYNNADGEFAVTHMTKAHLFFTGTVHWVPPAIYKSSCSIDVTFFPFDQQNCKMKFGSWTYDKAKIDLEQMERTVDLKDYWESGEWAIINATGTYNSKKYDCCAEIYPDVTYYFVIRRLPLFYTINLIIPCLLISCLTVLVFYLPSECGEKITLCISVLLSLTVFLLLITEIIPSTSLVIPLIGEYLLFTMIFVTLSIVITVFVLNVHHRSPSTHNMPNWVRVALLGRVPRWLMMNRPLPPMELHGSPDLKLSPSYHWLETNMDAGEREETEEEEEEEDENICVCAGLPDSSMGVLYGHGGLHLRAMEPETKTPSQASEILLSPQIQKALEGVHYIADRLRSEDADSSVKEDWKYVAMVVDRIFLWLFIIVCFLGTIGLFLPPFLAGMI
Chain of Neuronal acetylcholine receptor; alpha2/beta2 (P12390 whole entry): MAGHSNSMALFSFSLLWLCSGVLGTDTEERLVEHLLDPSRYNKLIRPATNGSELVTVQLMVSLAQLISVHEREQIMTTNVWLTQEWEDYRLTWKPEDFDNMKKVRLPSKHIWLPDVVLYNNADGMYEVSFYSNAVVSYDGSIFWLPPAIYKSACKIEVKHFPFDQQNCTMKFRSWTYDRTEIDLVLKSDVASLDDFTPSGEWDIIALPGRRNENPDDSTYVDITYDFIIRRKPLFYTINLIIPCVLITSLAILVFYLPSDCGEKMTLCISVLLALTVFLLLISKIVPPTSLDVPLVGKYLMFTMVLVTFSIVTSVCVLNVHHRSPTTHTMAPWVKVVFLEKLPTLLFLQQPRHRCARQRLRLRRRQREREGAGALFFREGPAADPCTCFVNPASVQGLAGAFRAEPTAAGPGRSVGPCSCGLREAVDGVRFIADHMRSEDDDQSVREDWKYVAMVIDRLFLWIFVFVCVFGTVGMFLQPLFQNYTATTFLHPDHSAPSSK
Procedure, shortened: (§1)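 Membranes from stably transfected cells or rat forebrain, homogenized in 50 mM Tris·HCl, pH 7.4, at 4 °C and pelleted at 36000g. […] Separation by vacuum filtration on PEI-treated GF/C filters. Ki reported.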

[8] = biological target: T2, Neuronal acetylcholine receptor; alpha3/beta4 (Rattus norvegicus, UniProt P04757+P12392); experiment: Antagonist activity at rat alpha3beta4 nAChR expressed in HEK293 cells assessed as inhibition of nicotine-induced [86Rb+] efflux preincubated for 10 mins before nicotine exposure by liquid scintillation counting; assay type: cell-based
T2 sequence (P04757 whole entry): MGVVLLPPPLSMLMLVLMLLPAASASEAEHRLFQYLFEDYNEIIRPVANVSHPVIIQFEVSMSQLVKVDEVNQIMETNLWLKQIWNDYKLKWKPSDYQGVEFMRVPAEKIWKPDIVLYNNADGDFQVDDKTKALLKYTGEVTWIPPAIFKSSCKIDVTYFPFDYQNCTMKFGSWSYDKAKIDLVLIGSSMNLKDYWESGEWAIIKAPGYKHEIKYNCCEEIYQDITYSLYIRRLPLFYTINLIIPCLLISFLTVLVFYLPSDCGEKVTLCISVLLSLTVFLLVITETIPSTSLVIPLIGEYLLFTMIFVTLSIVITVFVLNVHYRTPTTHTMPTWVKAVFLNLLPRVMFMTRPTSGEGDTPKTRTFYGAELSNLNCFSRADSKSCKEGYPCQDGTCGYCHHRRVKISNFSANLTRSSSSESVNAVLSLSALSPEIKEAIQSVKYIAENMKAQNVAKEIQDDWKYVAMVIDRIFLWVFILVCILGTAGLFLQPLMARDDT
T2 sequence (P12392 whole entry): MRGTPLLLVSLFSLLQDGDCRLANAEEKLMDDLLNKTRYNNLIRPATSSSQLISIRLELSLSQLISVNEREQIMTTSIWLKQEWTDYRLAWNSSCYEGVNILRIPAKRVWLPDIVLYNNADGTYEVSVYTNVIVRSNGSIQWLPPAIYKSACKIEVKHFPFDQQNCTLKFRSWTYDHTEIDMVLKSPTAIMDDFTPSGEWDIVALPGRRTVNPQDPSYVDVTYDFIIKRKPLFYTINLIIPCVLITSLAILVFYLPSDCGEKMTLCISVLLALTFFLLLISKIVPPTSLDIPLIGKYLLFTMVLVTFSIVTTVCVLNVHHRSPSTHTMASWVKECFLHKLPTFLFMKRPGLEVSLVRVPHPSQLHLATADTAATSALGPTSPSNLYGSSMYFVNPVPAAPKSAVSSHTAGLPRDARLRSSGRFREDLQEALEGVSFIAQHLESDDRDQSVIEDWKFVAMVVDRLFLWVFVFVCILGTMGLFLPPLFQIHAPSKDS

[9] = Fraction unbound in rat brain homogenate at 5 uM after 4 hrs equilibrium dialysis method; assay type: ADME, tissue-based
Procedure, shortened: (§2)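 Test agent at 5 μM incubated in rat plasma or brain homogenate. Dialysed against PBS in a RED equilibrium dialysis device for 4 h, both sides quantified by LC/MS/MS. Unbound fraction from protein-containing vs protein-free concentrations. Brain value corrected for homogenate dilution factor D.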

[10] = biological target: T1, Neuronal acetylcholine receptor; alpha4/beta2; experiment: Ratio of nicotine IC50 to compound IC50 for human alpha4beta2 nAChR assessed as inhibition of nicotine-induced [86Rb+] efflux preincubated for 10 mins before nicotine exposure by liquid scintillation counting; assay type: protein-complex assay
Procedure, shortened: (§3)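 Human α4β2 (YXα4β2H1 cells), ⁸⁶Rb⁺-loaded. […] IC50(10′) by nonlinear regression, and the ratio taken between reference and test IC50.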

Rattus norvegicus [11] = experiment: Antiaddiction activity in Sprague-Dawley rat assessed as decrease in nicotine intravenous self-administration at 0.3 to 1 mg/kg, sc administered on successive days 10 mins prior to test relative to vehicle-treated control; assay type: functional, organism-based
Procedure, shortened: (§4)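 Young adult female Sprague-Dawley rats (N = 15), singly housed on a reverse 12:12 cycle. […] Drug at 0, 0.3, 1 or 3 mg/kg sc in saline (1 mL/kg), 10 min pretest, counterbalanced, ≥2 days apart. Each dose given twice. Infusions analysed per session and per 15 min period.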

Homo sapiens [12] = species on record: Homo sapiens; experiment: Selectivity ratio of Ki for NET (unknown origin) to Ki for human alpha4beta2 nAChR
[13] = biological target: T1, Neuronal acetylcholine receptor; alpha4/beta2; experiment: Agonist activity at human alpha4beta2 nAChR assessed as stimulation of [86Rb+] efflux after 2 mins by cell-based liquid scintillation counting
[14] = biological target: Neuronal acetylcholine receptor; alpha4/beta4 (Rattus norvegicus, UniProt P09483+P12392); experiment: Displacement of [3H]epibatidine from rat alpha4beta4 nAChR expressed in HEK293 cells after 4 hrs; assay type: cell-based; procedure, shortened: as §1
Chain of Neuronal acetylcholine receptor; alpha4/beta4 (P09483 whole entry): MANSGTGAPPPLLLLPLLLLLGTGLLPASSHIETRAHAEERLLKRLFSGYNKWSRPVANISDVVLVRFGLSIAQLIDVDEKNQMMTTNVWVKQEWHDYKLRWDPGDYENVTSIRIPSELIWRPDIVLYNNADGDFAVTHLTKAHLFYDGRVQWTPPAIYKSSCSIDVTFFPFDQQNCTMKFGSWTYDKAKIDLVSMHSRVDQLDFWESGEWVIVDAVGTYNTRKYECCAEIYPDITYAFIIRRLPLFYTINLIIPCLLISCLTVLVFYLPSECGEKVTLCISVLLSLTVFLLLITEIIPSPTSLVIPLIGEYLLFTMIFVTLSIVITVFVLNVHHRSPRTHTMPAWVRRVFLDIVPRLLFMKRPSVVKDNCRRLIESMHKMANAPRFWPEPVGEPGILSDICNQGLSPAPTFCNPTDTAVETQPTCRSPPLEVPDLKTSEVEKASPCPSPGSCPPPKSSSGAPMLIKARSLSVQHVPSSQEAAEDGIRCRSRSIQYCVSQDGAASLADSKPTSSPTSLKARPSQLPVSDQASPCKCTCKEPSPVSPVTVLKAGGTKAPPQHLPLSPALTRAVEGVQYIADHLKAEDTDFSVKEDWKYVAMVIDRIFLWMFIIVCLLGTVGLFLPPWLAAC
Chain of Neuronal acetylcholine receptor; alpha4/beta4 (P12392 whole entry): as the sequence (P12392 whole entry) above

[15] = biological target: Neuronal acetylcholine receptor; alpha2/beta4 (Rattus norvegicus, UniProt P12389+P12392); experiment: Displacement of [3H]epibatidine from rat alpha2beta4 nAChR expressed in HEK293 cells after 4 hrs; assay type: cell-based; procedure, shortened: as §1
Chain of Neuronal acetylcholine receptor; alpha2/beta4 (P12389 whole entry): as the sequence (P12389 whole entry) above
Chain of Neuronal acetylcholine receptor; alpha2/beta4 (P12392 whole entry): as the sequence (P12392 whole entry) above

[16] = Displacement of [3H]epibatidine from nAChR in rat forebrain; assay type: tissue-based; procedure, shortened: as §1
[17] = biological target: Neuronal acetylcholine receptor; alpha3/beta2 (Rattus norvegicus, UniProt P04757+P12390); experiment: Displacement of [3H]epibatidine from rat alpha3beta2 nAChR expressed in HEK293 cells after 4 hrs; assay type: cell-based; procedure, shortened: as §1
Chain of Neuronal acetylcholine receptor; alpha3/beta2 (P04757 whole entry): as the sequence (P04757 whole entry) above
Chain of Neuronal acetylcholine receptor; alpha3/beta2 (P12390 whole entry): as the sequence (P12390 whole entry) above

[18] = Fraction unbound in rat plasma at 5 uM after 4 hrs by equilibrium dialysis method; assay type: ADME, cell-free; procedure, shortened: as §2
[19] = biological target: T2, Neuronal acetylcholine receptor; alpha3/beta4; experiment: Displacement of [3H]epibatidine from rat alpha3beta4 nAChR expressed in HEK293 cells after 4 hrs; assay type: cell-based; procedure, shortened: as §1
Homo sapiens [20] = species on record: Homo sapiens; experiment: Selectivity ratio of Ki for SERT (unknown origin) to Ki for human alpha4beta2 nAChR
[21] = biological target: T1, Neuronal acetylcholine receptor; alpha4/beta2; experiment: Ratio of varenicline IC50 to compound IC50 for human alpha4beta2 nAChR assessed as inhibition of nicotine-induced [86Rb+] efflux preincubated for 10 mins before nicotine exposure by liquid scintillation counting; assay type: protein-complex assay; procedure, shortened: as §3
HEK293 = experiment: Selectivity ratio of Ki for rat alpha3beta4 nAChR expressed in HEK293 cells to Ki for human alpha4beta2 nAChR; assay type: cell-based
Homo sapiens [22] = species on record: Homo sapiens; experiment: Selectivity ratio of Ki for DAT (unknown origin) to Ki for human alpha4beta2 nAChR
Rattus norvegicus [23] = experiment: Antiaddiction activity in Sprague-Dawley rat assessed as decrease in nicotine intravenous self-administration at 3 mg/kg, sc […] relative to vehicle-treated control; assay type: functional, organism-based; parameters: dose 3 mg/kg
Homo sapiens [24] = species on record: Homo sapiens; experiment: Selectivity ratio of Ki for 5HT-1B receptor (unknown origin) to Ki for human alpha4beta2 nAChR
[25] = biological target: T1, Neuronal acetylcholine receptor; alpha4/beta2; experiment: Displacement of [3H]epibatidine from human alpha4beta2 nAChR after 4 hrs by cell-based assay
Procedure, shortened: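 Membranes from stably transfected cells or rat forebrain, homogenized in 50 mM Tris·HCl, pH 7.4, at 4 °C and pelleted at 36000g. Separation by vacuum filtration on PEI-treated GF/C filters. Ki reported.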

Homo sapiens [26] = species on record: Homo sapiens; experiment: Selectivity ratio of Ki for alpha2C adrenergic receptor (unknown origin) to Ki for human alpha4beta2 nAChR
[27] = biological target: T1, Neuronal acetylcholine receptor; alpha4/beta2; experiment: Agonist activity at human alpha4beta2 nAChR assessed as stimulation of [86Rb+] efflux after 2 mins by cell-based liquid scintillation counting relative to nicotine
Homo sapiens [28] = species on record: Homo sapiens; experiment: Selectivity ratio of Ki for dopaminergic D1 receptor (unknown origin) to Ki for human alpha4beta2 nAChR
Rattus norvegicus [29] = experiment: Antiaddiction activity in Sprague-Dawley rat assessed as decrease in nicotine intravenous self-administration at 3 mg/kg, sc administered on successive days 10 mins prior to test measured at 15 mins time period each session relative to vehicle-treated control; assay type: functional, organism-based; parameters: dose 3 mg/kg; procedure, shortened: as §4

Compound: C(#Cc1cncc(OC[C@@H]2CCN2)c1)c1ccccc1
- Activity (Rattus norvegicus [1]): Active
- Ratio Ki (Homo sapiens [2]): > 3000
- Ratio Ki (Homo sapiens [3]): > 3000
- Activity [4]: 12.6%
- Ratio Ki (Homo sapiens [5]): > 3000
- Ratio Ki (Homo sapiens [6]): > 3000
- Ki [7]: 0.11 nM
- IC50 [8]: > 10000 nM
- fraction unbound at 4 h, 5 µM [9]: 0.0121
- Ratio IC50 [10]: 23
- Activity (Rattus norvegicus [11]): inactive
- Ratio Ki (Homo sapiens [12]): > 3000
- EC50 [13]: 10 nM
- Ki [14]: 11 nM
- Ki [15]: 58 nM
- Ki [16]: 0.5 nM
- Ki [17]: 0.53 nM
- fraction unbound at 4 h, 5 µM [18]: 0.084
- Ki [19]: 640 nM
- Ratio Ki (Homo sapiens [20]): > 3000
- Ratio IC50 [21]: 6
- Ratio Ki (HEK293): 13000
- Ratio Ki (Homo sapiens [22]): > 3000
- Activity (Rattus norvegicus [23]): Active
- Ratio Ki (Homo sapiens [24]): > 3000
- Ki [25]: 0.049 nM
- Ratio Ki (Homo sapiens [26]): > 3000
- Emax [27]: 24%
- Ratio Ki (Homo sapiens [28]): > 3000
- Activity (Rattus norvegicus [29]): Active
